Source: PubChem BioAssay (Broad Institute)
INS-1E GSIS act = GLuc luminescence reporter in INS-1E cells, primary screen for activators of glucose-dependent secretion of insulin. INS-1E GLuc reporter insulin secretion, 2-3 h. activation, % at 16.6 µM. 370,000 tested, 0.61% active. AID 743287, 2014;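 active = lowest replicate activation of at least 40%, so every replicate reaches that level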;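 also: 0% = median of neutral control wells and 100% = median of IBMX positive control wells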
miR-122 sensor = miR-122 Renilla sensor signal increase in Huh7, primary screen, miR-122 inhibitor project, cell-based, single point, plate reader. Huh7 miR-122 Renilla luciferase sensor, 48 h; neutral wells = 0, positive control = 100. activation (reporter increase), % at 12.5 µM. 340,000 tested, 0.3% active;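 active = mean replicate activation score at least 90 and every replicate individually at or above 90; inconclusive = only one of the two criteria met; inactive = neither criterion met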;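 also: higher luciferase means less miR-122 activity so hits act as miR-122 inhibitors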
Cneo AK release = Cryptococcus neoformans cell lysis inducers, primary screen, AK release luminescence, single concentration; lysis activity, % at 15 µM; AID 651654, 2012; 360,000 tested, 0.2% active; C. neoformans lysis, adenylate kinase release luminescence, 4 h; normalised: neutral wells 0, clomiphene wells 100;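 active = mean lysis activity across replicates of at least 80%, whatever share of replicates individually reach that level; inactive = mean lysis activity below 80%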
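Material: C. neoformans cells; Schedule: 4 h static compound exposure, 37 °C, read 1 h post-reagent; Measured by: adenylate kinase release luminescence; Read-out: signal increase indicating cell lysis; Controls: Clomiphene as positive lysis control.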
CFTR F508del cor = F508del CFTR correction, initial screen, CFBE line, single point | CFBE cells, YFP halide quenching; stimulated with forskolin plus potentiator P3; % fluorescence drop versus neutral controls | activity (quench increase), % at 7.58 µM | 350,000 tested, 0.36% active;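 active = mean added fluorescence quench of at least 8% versus neutral control, with both replicates also reaching 8%; inconclusive = only one of the mean or replicate conditions met; inactive = mean below 8% and not both replicates reaching 8%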;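 also: cells transiently co-express mutant CFTR-F508del with the halide-sensitive YFP; corrector assay measuring rescue of mutant channel to the surface after 24 h compound exposure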
HIV Env fusion = inhibitors of HIV-1 Env-driven cell-cell fusion, primary screen, HeLa-JRFL effector, CEM21 target cells, luciferase; 360,000 tested, 1.1% active; inhibition, % at 12.3 µM; AID 651610, 2012;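 active = mean replicate inhibition score of at least 50 and every replicate individually at or above 50; inconclusive = only one of the two criteria met; inactive = mean below 50 and not all replicates reaching 50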;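 also: 0% = plate neutral controls and 100% = maraviroc near 300 nM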
rRNA inh HTS = reduced GFP signal of wild-type E. coli, primary screen, bacterial rRNA inhibitor project, GFP/RFP fluorescence, OD600, single point; E. coli WT GFP vs humanized-ribosome RFP mutants, 24 h; stronger effect = lower value; DMSO median 0, no signal -100; AID 720706, 2013; 350,000 tested, 1.6% active; GFP signal change (wild-type ribosome), % (no concentration beside the values);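 active = significant combined selectivity score with lowered wild-type GFP, culture density cut under 30%, mutant RFP and density less affected; inactive = any of these conditions unmet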
Numbers without * were called inactive; ? = inconclusive; nt = no result shown; [ ] = dose if it differs, or a comment. Sampled rows, rich in hits. Any-hit rate of the full collection: about 3.1%.

SMILES	INS-1E GSIS act	miR-122 sensor	Cneo AK release	CFTR F508del cor	HIV Env fusion	rRNA inh HTS
Cn1c(N)c(C(=O)Nc2ccc3ccccc3c2)sc1=S	86*	1	-4	nt	-118	nt
C[C@@H]1CCCCO[C@@H](CN(C)Cc2ccc(C(F)(F)F)cc2)[C@H](C)CN([C@@H](C)CO)C(=O)c2cc(NS(=O)(=O)c3ccc(Cl)cc3)ccc2O1	-13	-11[16.7 µM]	6	4	3[16.7 µM]	-2
O=C(Nc1ccccc1C(=O)N/N=C/c1ccccc1)c1ccco1	93*	-2	-6	1	1	-7
CCc1ccc(NS(=O)(=O)c2cc(OC)ccc2OC)cc1	-3	140*	nt	2	nt	-7
COc1ccc(-c2ccc3c(c2)[C@@H]2[C@@H](CCN2S(=O)(=O)c2ccccc2C)[C@H](CO)N3)cc1	16	-9[16.7 µM]	-6	3	nt	2
CCN1CCN(C(c2cccnc2)c2c(NC(=O)c3ccco3)sc(C)c2C)CC1 (stereo not given)	2	-4	-1	-2	nt	15
O=C(N[C@@H]1CC[C@H](CCn2cc(C3(O)CCCC3)nn2)O[C@@H]1CO)C1CCCC1	1	3[16.7 µM]	-1	1	-4[16.7 µM]	1
Cc1ccc(C(=O)NC(C#N)=C(Cl)Cl)cc1	-4	nt	nt	7	-152	-27*
C[C@@H]1CC=CC[C@H](c2ccccc2)NC(=O)[C@@H](Cc2ccccc2)N(C)C(=O)c2ccccc2O1 (mixture of isomers)	-36	nt	nt	nt	nt	-5
Cc1nn2c(NCCCn3ccnc3)cc(C(C)C)nc2c1-c1ccccc1	-28	nt	nt	-3	-9	-45*
O=C(Nc1ccc(Cl)cc1)OCCn1nnnc1C(c1ccccc1Cl)N1CCOCC1 (stereo not given)	nt	-10	0	nt	113*	nt
CC[C@H]1C(c2ccc(F)cc2)=NN(c2ccccc2)[C@@H]1CO	-37	31	1	0	60*	-40
CC(C)C#Cc1ccc2c(c1)O[C@@H](CN(C)C(=O)c1cccc(F)c1)[C@H](C)CN([C@@H](C)CO)S2(=O)=O	-13	9[16.7 µM]	2	2	14[16.7 µM]	-2
CCc1cccc(NC(=S)N2CCC(c3ccccc3)C2)c1 (stereo not given)	-29	nt	nt	-1	-27	-27
Cc1noc(C)c1S(=O)(=O)N(C)C[C@@H]1OCCCC[C@@H](C)Oc2ccc(NC(=O)Nc3ccccc3)cc2C(=O)N([C@H](C)CO)C[C@H]1C	-10	-3[16.7 µM]	-1	1	44[16.7 µM]	1
CC1(C(=O)NCCc2c[nH]c3ccccc23)CCN1CC1CCCCC1 (stereo not given)	nt	-3	-1	2	0	-23*
Cc1ccc(S(=O)(=O)NCCC(=O)NNC(=O)c2ccccc2Cl)cc1C	-7	1	0	0	-7	1
C[C@H](CO)N1C[C@H](C)[C@@H](CN(C)C(=O)NC2CCCC2)Oc2cc(C#Cc3ccc(F)cc3)ccc2S1(=O)=O	-17	46[16.7 µM]	6	0	13[16.7 µM]	-5
CCC(C(=O)OCC(=O)c1c(N)n(CC(C)C)c(=O)n(C)c1=O)c1ccccc1 (stereo not given)	17	-4	1	1	60*	0
COc1ccc(NC(=O)c2noc(C(C)C)c2[N+](=O)[O-])cc1	-16	-2	84*	1	12	13
C[C@@H]1CN([C@@H](C)CO)C(=O)CCCn2cc(nn2)CO[C@@H]1CN(C)C(=O)CCCN(C)C	5	0[16.7 µM]	97*	-1	nt	0
O=C(C[C@@H]1CC[C@@H]2[C@H](COC[C@H](O)CN2S(=O)(=O)c2ccc(Oc3ccccc3)cc2)O1)NC1CCC1	-8	9[16.7 µM]	95*	-2	nt	0
C[C@H]1CCCCO[C@H](CN(C)C(=O)Nc2ccc(C(F)(F)F)cc2)[C@@H](C)CN([C@@H](C)CO)C(=O)c2cc(NC(=O)Nc3ccc(C(F)(F)F)cc3)ccc2O1	1	-5[16.7 µM]	7	-1	45[16.7 µM]	0
CCSc1nnc(NC(=O)c2cccc3ccccc23)s1	15	7	1	0	-5	2
COCC(=O)Nc1ccc2c(c1)C(=O)N(C)C[C@H](OC)[C@@H](C)CN(C(=O)Cc1ccccn1)[C@H](C)CO2	8	nt	3	2	nt	2
SMILES	INS-1E GSIS act	miR-122 sensor	Cneo AK release	CFTR F508del cor	HIV Env fusion	rRNA inh HTS
COCCCNc1ccn2nc(-c3cccc(Cl)c3)cc2n1	17	nt	-9	-2	-337	-12
C[C@H]1CN([C@@H](C)CO)C(=O)c2cccc(NC(=O)Nc3ccccc3)c2O[C@@H]1CN(C)S(=O)(=O)c1ccc(Cl)cc1	9	-3[16.7 µM]	-3	0	nt	-3
Cc1cc(Cl)cc(C)c1OCCn1ccnc1	-3	-5	3	13*	-16	-18
Cc1cc(C(=O)c2ccccc2)cc(C)c1O	nt	nt	nt	11*	-31	8
O=C(COc1ccc(Br)cc1)N1CCc2ccccc2C1	4	nt	nt	1	-3	-26*
CN(CC(=O)Nc1ccc(Cl)c(C(F)(F)F)c1)C(=O)C1(c2ccccc2)CC1	-51	-1	6	-3	56*	-27
COc1ccc(CN(C)C[C@@H]2OCCCC[C@@H](C)Oc3ccc(NC(=O)CCCN(C)C)cc3C(=O)N([C@H](C)CO)C[C@H]2C)cc1	9	-1[16.7 µM]	-1	1	8[16.7 µM]	0
O=C(CS(=O)c1ccc(C(F)(F)F)cc1[N+](=O)[O-])Oc1ccccc1 (stereo not given)	nt	4	1	nt	-114	nt
Cc1noc(C)c1C(c1ccccc1)c1ccccc1	nt	5	nt	0	nt	-47*
Cc1cc(Br)ccc1SCC(=O)OCC(=O)NCc1ccco1	-12	-5	-3	0	-7	-18*
CCOC(=O)c1sc(NC(C)=O)nc1C	-6	-3	-4	-3	nt	0
CN(C)c1nc(NCc2ccccc2)nc(SCC(=O)Nc2ccc(Cl)c(Cl)c2)n1	-30	5	20	nt	57*	nt
C[C@@H]1CN([C@H](C)CO)C(=O)c2cccc(NC(=O)c3ccncc3)c2O[C@H]1CN(C)C(=O)Nc1ccc(C(F)(F)F)cc1	2	-3[16.7 µM]	82*	3	20[16.7 µM]	-3
CC(C)C#Cc1cnc2c(c1)C(=O)N([C@H](C)CO)C[C@H](C)[C@@H](CN(C)C(=O)CCN1CCCCC1)O2	17	7[16.7 µM]	2	-1	-1[16.7 µM]	3
O=C(COc1ccccc1Cl)Nc1ccccc1C(=O)Nc1cccc(C(=O)O)c1	8	5	-6	1	1	-29*
CC(=O)c1ccc(NS(=O)(=O)c2ccc3c(c2)N(C)CCO3)cc1	-13	134*	0	2	-2	-1
CC(NC(=O)COC(=O)c1ccccc1Nc1ccccc1)c1ccccc1 (stereo not given)	85*	-4	-1	nt	nt	nt
